The test system of data set [1] is Rattus norvegicus. Put plainly: Urinary excretion in rat assessed as radioactivity at 10 mg/kg, iv after 24 h. In kind it is ADME, organism-based, Urine. On the set-up: dose 10 mg/kg, route intravenous. To be noted: in vivo. The method, boiled down: (§1)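 Rats were dosed i.v. via the tail vein with [14C]CS-023 at 10 mg/kg (4.58 MBq/kg) in saline, then kept in individual metabolic cages for separate urine and feces collection over 7 days. Samples up to 24 h were collected at around 4°C into 0.5 M MOPS pH 6.0, and feces were homogenized. Radioactivity was measured by liquid scintillation counting. Parent drug and metabolite were apportioned by silica TLC (3% NaCl:acetonitrile 2:1) with imaging-plate analysis. n=4.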

In data set [2] the test system is Rattus norvegicus. Put plainly: Fecal excretion in rat assessed as radioactivity at 10 mg/kg, iv after 24 h. In kind it is ADME, organism-based. Further details: dose 10 mg/kg, route intravenous. The note with it: in vivo. The method, boiled down: as §1

Molecules are shown by their SMILES.

With `C[C@@H]1[C@H]([C@H](C(=O)O)[C@@H](C)O)N=C(C(=O)O)[C@H]1S[C@H]1C[C@@H](C(=O)N2CC[C@H](NC(=O)CNC(=N)N)C2)N(C)C1`, the Activity is recorded as 31.4% with Rattus norvegicus [1] and 1.3% with Rattus norvegicus [2].

The record behind these values is ChEMBL document CHEMBL1142153, “Pharmacokinetics and disposition of CS-023 (RO4908463), a novel parenteral carbapenem, in animals” (Antimicrob Agents Chemother, 2007).
